These results are taken from ChEMBL document CHEMBL1127686, “Synthesis of selective non-Ca(2+)-mobilizing inhibitors of D-myo-inositol 1,4,5-trisphosphate 5-phosphatase” (J Med Chem, 1994).

Assay [1] in a line: Binding affinity for Inositol 1,4,5-trisphosphate kinase. In short, it runs like this: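 Crude rat brain Ins(1,4,5)P3 3-kinase; inhibition of [3H]Ins(1,4,5)P3 phosphorylation measured; Km for Ins(1,4,5)P3 0.6 μM; Ki determined by a previously described method.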
Assay [2] can be described thus: Tested for binding affinity against human erythrocyte 5-phosphatase.
The nature of assay [3]: Tested for binding affinity against Ins(1,4,5)-P3 5-phosphatase. More on the design: species or system Homo sapiens.
Assay [4] is described as follows: Competitive inhibition of Inositol 1,4,5-trisphosphate 5-phosphatase. More on the design: species or system Homo sapiens.
Assay [5] is filed under the species Homo sapiens. The experiment in a line: Tested for Ca+2 potency in human neuroblastoma cells. In kind it is functional. In short, it runs like this:
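Ca2+ release from intracellular stores measured in electrically permeabilized human neuroblastoma cells; potency expressed as EC50.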

Assay [6] is filed under the species Homo sapiens. Put plainly: (§1) Competitive inhibition of human erythrocyte membrane Ins(1,4,5)P3 5-phosphatase. In short, it runs like this: (§2)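 Ins(1,4,5)P3 5-phosphatase from human erythrocyte membrane; Ki determined by a previously described method, taken as the mean of at least three experiments.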
Assay [7] can be described thus: as §1. In short, it runs like this:
as §2

Where “and” joins values, the source holds several entries; their conditions need not be identical. Equal values may be shown once.

For `OC1C(O)C(OP(O)(O)=S)C(OP(O)(O)=S)C(O)C1OP(O)(O)=S` (stereo in doubt; 24), the Ki – broadly, a measure of affinity in units of concentration, obtained from inhibition or displacement – in assay [1] was determined as 247 µM; in assay [2] it was 0.3 µM. The compound `OC1C(O)C(OP(O)(O)=S)C(OP(O)(O)=S)C(O)C1OP(O)(O)=S` (configuration not stated) registered a Ki in assay [3] of 0.5 µM. Compound `OC1C(OP(O)(O)=S)C(O)C(OP(O)(O)=S)C(O)C1OP(O)(O)=S` (configuration not stated) came in with a Ki in assay [3] of 0.43 µM. `O=P(O)(O)O[C@@H]1[C@H](O)[C@H](O)[C@@H](OP(=O)(O)O)[C@H](OP(=O)(O)O)[C@H]1O` [INS(1,4,5)P3]: the values for the Ki in assay [4] and in assay [2] were 39 µM and 124 µM, respectively. The EC50 – broadly, the concentration giving half of the maximal effect – in the assay filed under Homo sapiens [5] was determined as 0.12 µM. Also, the Km – broadly, the substrate concentration at which the rate is half of its maximum – in the assay filed under Homo sapiens [6] was 40 µM. For `O=C(O)C(COP(=O)(O)O)OP(=O)(O)O` (configuration not stated), in assay [2], the Ki is 350 µM and 978 µM. For `O=P(O)(O)O[C@H]1[C@H](O)[C@@H](OP(=O)(O)O)[C@H](O)[C@@H](OP(=O)(O)O)[C@H]1O`, the Ki in assay [4] was 45 µM. `OC1C(O)C(OP(O)(O)=S)C(OP(O)(O)=S)C(O)C1OP(O)(O)=S` (stereo in doubt): the Ki in assay [1] amounted to 1.46 µM; in assay [7], 1.7 µM.
